Active and inactive are the calls of the source. The rule behind the calls is not given here.
What was measured:
Cannabinoid receptor 2 [1] = biological target: T1, Cannabinoid receptor 2 (Homo sapiens, UniProt P34972); test: Displacement of [3H]CP55940 from human CB2 receptor membrane fractions
Procedure, shortened: (§1)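 Membranes from confluent recombinant hCB1 or hCB2 cells: sonicated on ice in 20 mM Tris–HCl pH 7.4, 2 mM EDTA, 0.25 M sucrose with protease inhibitor; spun 3000 rpm 10 min, then supernatant 100,000 g 60 min at 4 °C; pellets stored at −80 °C. Radioligand [3H]-CP55940; its Kd per membrane set by Scatchard analysis.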

Mus musculus [2] = test: Toxicity in mouse assessed as catalepsy at 0.1 to 1 mg/kg, iv measured at 15 mins post compound administration; assay type: organism-based; design: dose 0.1-1 mg/kg, route intravenous; details: in vivo, 0.25 h
Procedure, shortened: (§2)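 ICR mice, n = 3 per dose, given compound iv in tail vein at 0.1 and 1.0 mg/kg, dissolved in MDAA and PEG solution. Behaviour observed 15 min post-dose and scored: 5 tonic convulsion, 4 catalepsy, 3 prone position/sedation, 2 crawling, 1 decreased locomotion, 0 normal.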

Mus musculus [3] = test: Toxicity in mouse assessed as sedation at 0.1 to 1 mg/kg, iv measured at 15 mins post compound administration; assay type: organism-based; design: dose 0.1-1 mg/kg, route intravenous; details: in vivo, 0.25 h; procedure, shortened: as §2
Mus musculus [4] = species on record: Mus musculus; test: Antipruritic activity against Crj:CD-1 ICR mouse assessed as inhibition of Compound 48/80-induced scratching behaviour at 1 % compound painted on shaven back 15 mins before challenge measured for 30 mins relative to control; assay type: functional
Cannabinoid receptor 1 [5] = biological target: T2, Cannabinoid receptor 1 (Homo sapiens, UniProt P21554); test: Displacement of [3H]CP55940 from human CB1 receptor membrane fractions; procedure, shortened: as §1
T2 sequence (P21554 whole entry): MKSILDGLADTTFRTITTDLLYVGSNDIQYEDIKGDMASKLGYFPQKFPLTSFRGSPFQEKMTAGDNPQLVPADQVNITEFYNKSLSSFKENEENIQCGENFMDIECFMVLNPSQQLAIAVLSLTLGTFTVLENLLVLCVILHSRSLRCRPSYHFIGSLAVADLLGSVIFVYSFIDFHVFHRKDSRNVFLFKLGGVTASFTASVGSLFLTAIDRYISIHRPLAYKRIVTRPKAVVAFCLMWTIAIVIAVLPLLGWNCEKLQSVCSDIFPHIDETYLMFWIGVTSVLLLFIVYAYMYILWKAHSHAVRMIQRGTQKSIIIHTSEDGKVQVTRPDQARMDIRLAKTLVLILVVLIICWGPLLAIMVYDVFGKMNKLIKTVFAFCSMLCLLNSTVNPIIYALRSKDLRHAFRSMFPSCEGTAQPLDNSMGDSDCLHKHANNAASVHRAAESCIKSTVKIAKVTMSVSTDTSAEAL

Cannabinoid receptor 1 [6] = biological target: T2, Cannabinoid receptor 1; test: Agonist activity at human CB1 receptor expressed in CHO cells assessed as inhibition of forskolin-induced cAMP levels after 20 mins; assay type: functional, cell-based
Cannabinoid receptor 2 [7] = biological target: T1, Cannabinoid receptor 2; test: Agonist activity at human CB2 receptor expressed in CHO cells assessed as inhibition of forskolin-induced cAMP levels after 20 mins; assay type: functional, cell-based
Procedure, shortened: (§3)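 hCB2-expressing CHO cells in 24-well plates, exposed to compounds 20 min at 37 °C in Hanks'/20 mM HEPES buffer with 0.1 mM IBMX, 0.2 mM Ro20-1724, 0.1% BSA; forskolin 4 µM then added for 45 min at 37 °C; cellular cAMP quantified by kit.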

Cannabinoid receptor 1 [8] = biological target: T2, Cannabinoid receptor 1; test: Partial agonist activity at human CB1 receptor expressed in CHO cells assessed as inhibition of forskolin-induced cAMP levels after 20 mins; assay type: functional, cell-based
Cannabinoid receptor 2 [9] = biological target: T1, Cannabinoid receptor 2; test: Partial agonist activity at human CB2 receptor expressed in CHO cells assessed as inhibition of forskolin-induced cAMP levels after 20 mins; assay type: functional, cell-based; procedure, shortened: as §3

T1 sequence (P34972 whole entry): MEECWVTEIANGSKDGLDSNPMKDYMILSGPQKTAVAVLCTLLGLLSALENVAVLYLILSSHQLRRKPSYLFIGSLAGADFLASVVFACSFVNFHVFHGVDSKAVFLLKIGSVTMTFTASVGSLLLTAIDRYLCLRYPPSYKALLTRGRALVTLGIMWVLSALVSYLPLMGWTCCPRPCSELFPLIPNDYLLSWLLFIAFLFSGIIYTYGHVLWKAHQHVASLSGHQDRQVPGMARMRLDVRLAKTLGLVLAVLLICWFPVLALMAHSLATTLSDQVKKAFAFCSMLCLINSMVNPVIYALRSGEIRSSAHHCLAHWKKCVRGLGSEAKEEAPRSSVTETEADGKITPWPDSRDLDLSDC

| Compound | Ki (Cannabinoid receptor 2 [1]) [µM] | Activity (Mus musculus [2]) | Activity (Mus musculus [3]) | inhibition (INH) (Mus musculus [4]) [%] | Ki (Cannabinoid receptor 1 [5]) [µM] | IC50 (Cannabinoid receptor 1 [6]) [µM] | IC50 (Cannabinoid receptor 2 [7]) [µM] | Activity (Cannabinoid receptor 1 [8]) | Activity (Cannabinoid receptor 2 [9]) |
| --- | --- | --- | --- | --- | --- | --- | --- | --- | --- |
| O=C(O)c1ccc(CNC(=O)c2cc3c(n(CC4CCCCC4)c2=O)CCCCCC3)cc1 | 0.923 | – | – | – | – | – | – | – | – |
| O=C(O)Cc1csc(NC(=O)c2cc3c(n(CC4CCCCC4)c2=O)CCCCCC3)n1 | – | Non-toxic | Non-toxic | 109 | – | – | – | – | – |
| O=C(O)c1csc(NC(=O)c2cc3c(n(CC4CCCCC4)c2=O)CCCCCC3)n1 | > 5 | – | – | – | > 5 | > 2 | – | – | – |
| CC(C)(NC(=O)c1cc2c(n(CC3CCCCC3)c1=O)CCCCCC2)C(=O)O | 0.349 | – | – | – | 1.35 | – | – | – | – |
| CC(C)[C@H](NC(=O)c1cc2c(n(CC3CCCCC3)c1=O)CCCCCC2)C(=O)O | 0.116 | – | – | – | 1.88 | – | – | – | – |
| O=C(O)CCc1csc(NC(=O)c2cc3c(n(CC4CCCCC4)c2=O)CCCCCC3)n1 | – | Non-toxic | Non-toxic | – | – | – | – | – | – |
| O=C(O)Cc1ccccc1NC(=O)c1cc2c(n(CC3CCCCC3)c1=O)CCCCCC2 | 0.046 | – | – | – | 0.548 | – | – | – | – |
| O=C(O)c1ccccc1NC(=O)c1cc2c(n(CC3CCCCC3)c1=O)CCCCCC2 | 0.181 | – | – | – | 2.53 | 0.657 | 0.167 | – | – |
| O=C(O)c1cccc(NC(=O)c2cc3c(n(CC4CCCCC4)c2=O)CCCCCC3)c1 | 0.614 | – | – | – | 1.56 | 0.611 | 0.268 | – | – |
| O=C(O)Cc1ccc(NC(=O)c2cc3c(n(CC4CCCCC4)c2=O)CCCCCC3)cc1 | 0.074 | – | – | – | 3.99 | > 2 | 0.096 | – | – |
| O=C(O)Cc1cccc(NC(=O)c2cc3c(n(CC4CCCCC4)c2=O)CCCCCC3)c1 | 0.12 | – | – | – | 2.88 | 0.997 | 0.18 | – | – |
| O=C(N[C@@H](C(=O)O)c1ccccc1)c1cc2c(n(CC3CCCCC3)c1=O)CCCCCC2 | 0.003 | – | – | – | 0.069 | > 2 | 0.0044 | Active | Active |
| O=C(O)c1cnc(NC(=O)c2cc3c(n(CC4CCCCC4)c2=O)CCCCCC3)s1 | 0.885 | – | – | – | > 5 | > 2 | 0.8 | – | – |
| O=C(O)Cc1cnc(NC(=O)c2cc3c(n(CC4CCCCC4)c2=O)CCCCCC3)s1 | 0.0046 | – | – | – | 0.235 | 0.023 | 0.0035 | Active | Active |
| O=C(O)c1ccc(NC(=O)c2cc3c(n(CC4CCCCC4)c2=O)CCCCCC3)cc1 | 0.107 | – | – | – | 0.37 | 0.291 | 0.038 | – | – |
| O=C(N[C@H](C(=O)O)C1CCCCC1)c1cc2c(n(CC3CCCCC3)c1=O)CCCCCC2 | 0.111 | – | – | – | 3.06 | > 2 | 0.051 | – | – |
| O=C(N[C@H](C(=O)O)c1ccccc1)c1cc2c(n(CC3CCCCC3)c1=O)CCCCCC2 | 0.0012 | – | – | – | – | > 2 | – | Active | Active |
| O=C(N[C@@H](Cc1ccccc1)C(=O)O)c1cc2c(n(CC3CCCCC3)c1=O)CCCCCC2 | 0.033 | – | – | – | 0.738 | 0.297 | 0.126 | – | – |

Reference: ChEMBL document CHEMBL2021918, “Discovery of S-444823, a potent CB1/CB2 dual agonist as an antipruritic agent” (Bioorg Med Chem Lett, 2012)
